Screening results deposited in PubChem by several laboratories.
MC4R antag cAMP: blocks human MC4R cAMP signaling. MC4R-expressing cells, MTII-stimulated cAMP, LANCE TR-FRET. inhibition, % at 6.5 µM. 360,000 tested, 0.48% active. AID 540295;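 active means inhibition above its plate's cutoff, the mean of tested wells on that plate plus 3 SD, cut at about 29% in these data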
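Assay system: U2OS cells stably expressing human melanocortin 4 receptor (MC4R) / Dosing: 6.5 µM / Timing: compound 30 min, challenge 1 h, detection 1 h / Measured by: Eu-cAMP/anti-cAMP TR-FRET, emission 671 nm / Replicates: singlicate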
MC4R ag barr: activates human MC4R beta-arrestin recruitment; 360,000 tested, 0.98% active; U2OS MC4R beta-arrestin complementation, luminescence; percent of melanotan II response, DMSO zero; P32245; activation, % at 8.9 µM;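 active means activation above a per-plate cutoff, the mean activation of sample wells on that plate plus 3 SD, cut at about 8% in these data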
Tb MetRS inh: blocks T. brucei methionyl-tRNA synthetase activity; purified T. brucei MetRS, ATP depletion, Kinase-Glo luminescence; inhibition, % at 11.9 µM; 360,000 tested, 0.4% active; AID 624268;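 active means inhibition above a per-plate cutoff of the control wells' mean inhibition plus 3 SD, cut at about 5.5% in these data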
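Test system: purified T. brucei MetRS enzyme. Also added: ATP, methionine and E. coli bulk tRNA substrates. Compound: 11.9 µM single point. Schedule: 15 min enzyme-compound preincubation, 2 h reaction, 10 min detection, 25 °C. Signal: luciferase luminescence of residual ATP, Kinase-Glo. Evaluation: percent inhibition versus plate control medians. Controls: DMSO wells, low control.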
hiPSC survival: enhancers of human iPSC single-cell survival. 360,000 tested, 0.044% active. survival enhancement, % at 20 µM. AID 602274. hiPSC single-cell survival, ATPlite luminescence; 100% = ROCK inhibitor wells, 0% = DMSO; in the data active means survival enhancement above about 18%;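 further: cells exposed to compounds for 16 hours before the ATP read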
Granule exo inh: blocks lytic granule exocytosis; inhibition, % at 10 µM; AID 651702; TALL-104 LAMP-1 surface exposure, flow cytometry; cells stimulated with thapsigargin and PMA; 360,000 tested, 0.66% active;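 active means inhibition above about 55%, limit read from the data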
ABCB6 inh 2: inhibitors of human ABC transporter ABCB6; K562-ABCB6 porphyrin accumulation, flow cytometry, 1 h; hits give low values; 360,000 tested, 0.19% active; AID 602162; Q9NP58; fluorescence ratio to DMSO, % at 10 µM;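 active means fluorescence ratio to DMSO below 75%, the collection mean minus 3 SD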;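 further: signal is porphyrin accumulated inside mitochondria; lower ratio means ABCB6 inhibition with less porphyrin fluorescence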
Target sequence (Q9NP58 whole entry, looked up): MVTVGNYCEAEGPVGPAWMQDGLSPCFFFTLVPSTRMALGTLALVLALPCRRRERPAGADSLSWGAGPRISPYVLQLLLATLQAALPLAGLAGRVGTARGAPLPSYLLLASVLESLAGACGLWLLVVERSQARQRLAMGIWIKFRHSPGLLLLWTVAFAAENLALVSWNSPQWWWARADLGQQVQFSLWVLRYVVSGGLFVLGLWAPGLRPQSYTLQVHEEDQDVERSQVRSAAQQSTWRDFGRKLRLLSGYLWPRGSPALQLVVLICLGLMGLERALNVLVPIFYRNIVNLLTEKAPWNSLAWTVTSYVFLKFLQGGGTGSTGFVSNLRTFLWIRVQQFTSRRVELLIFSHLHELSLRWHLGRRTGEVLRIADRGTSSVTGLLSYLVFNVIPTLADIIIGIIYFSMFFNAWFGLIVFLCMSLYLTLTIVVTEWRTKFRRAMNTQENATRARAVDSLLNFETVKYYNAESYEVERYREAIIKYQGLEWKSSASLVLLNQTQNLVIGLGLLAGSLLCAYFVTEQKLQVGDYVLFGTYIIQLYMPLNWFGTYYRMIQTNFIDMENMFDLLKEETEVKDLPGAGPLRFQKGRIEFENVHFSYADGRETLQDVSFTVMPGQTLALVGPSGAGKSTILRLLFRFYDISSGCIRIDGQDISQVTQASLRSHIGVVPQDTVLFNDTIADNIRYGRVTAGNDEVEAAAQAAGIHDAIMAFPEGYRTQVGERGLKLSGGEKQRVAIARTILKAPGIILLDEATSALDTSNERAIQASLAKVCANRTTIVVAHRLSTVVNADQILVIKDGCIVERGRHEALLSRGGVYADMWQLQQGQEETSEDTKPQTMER
Tb MetRS conf: confirmation of Trypanosoma brucei MetRS inhibitors | shares compounds with Tb MetRS inh | T. brucei MetRS enzyme, luminescence (ATP depletion) | inhibition, % at 11.9 µM | 1,400 tested, 93% active; in the data active means inhibition above about 7%
Jurkat tox: Jurkat T cell cytotoxicity for MetRS hits. AID 624413. Jurkat cells viability, ATP luminescence. 1,400 tested, 12% active. inhibition, % at 8.3 µM. shares compounds with Tb MetRS inh; in the data active means inhibition above about 15%
Tb MetRS inh FP: orthogonal test for Trypanosoma brucei MetRS inhibitors. shares compounds with Tb MetRS inh. purified T. brucei MetRS, fluorescence polarization. inhibition, % at 11.9 µM. 1,400 tested, 44% active. AID 651607; in the data active means inhibition above about 17%
A number is an active result; 0 = inactive; - = no result shown. An excerpt weighted towards active compounds, which were near 2.6% of everything screened.

SMILES	MC4R antag cAMP	MC4R ag barr	Tb MetRS inh	hiPSC survival	Granule exo inh	ABCB6 inh 2	Tb MetRS conf	Jurkat tox	Tb MetRS inh FP
CC(C)(C)OC(=O)N1CCC(NC(=O)c2[nH]cnc2C(=O)Nc2ccc(Br)cc2F)CC1	0	0	0	0	0	0	-	-	-
COc1cc(-c2nc(-c3ccccc3)c(-c3cccs3)[nH]2)cc(OC)c1OC	0	0	0	0	0	0	-	-	-
CN1CCN(C2=C(Cl)C(=O)c3ccccc3C2=O)CC1	0	0	0	0	0	0	-	-	-
O=C(Nc1ccc(Cl)cc1)Nc1ccccc1C(=O)NCc1ccco1	0	0	13.8	0	0	0	19.7	0	0
O=C(C[C@H]1C(=O)N(Cc2ccccc2)C[C@@H]1c1ccc(Br)cc1)Nc1ccc(Br)cc1	0	0	77	0	0	0	94	0	83
CCOC(=O)N1CCC(Nc2c(Nc3ccc(F)cc3)c(=O)c2=O)CC1	0	0	36	0	0	0	77	0	40
O=C(COc1ccc(-c2ccccc2)cc1)N/N=C/c1ccccc1Br	0	0	0	0	0	0	-	-	-
S=C(NCCSCc1ccc(Cl)cc1)Nc1ccccc1	0	0	30.1	0	0	0	50.9	0	49.5
COc1ccc(NC(=O)c2ccc3[nH]c(C)c(C)c3c2)c(OC)c1	0	0	0	0	0	0	-	-	-
CCN1C(=O)C(CC(=O)Nc2ccc(OC)cc2)N(CCc2ccc(OC)cc2)C1=S (centres undefined)	0	0	36	0	0	0	51	0	34
O=C(O)c1cccc(Cn2c(Cl)c(/C=N/NC(=O)c3cc4ccccc4cc3O)sc2=O)c1	0	0	5.7	0	0	0	18	0	34
COc1cc(OC)cc(-c2c(-c3cccs3)c3cc(-c4ccc(OC)c(OC)c4)ccc3n2C)c1	0	0	0	0	0	0	-	-	-
CCN1C(=O)C(CC(=O)Nc2ccc(Br)cc2)N(CCCc2ccccc2)C1=S (centres undefined)	0	0	66	0	0	0	77	0	62
COC(=O)c1ccc(-n2c(C)cc(C(=O)CSc3cccc[n+]3[O-])c2C)cc1	0	0	0	0	0	0	-	-	-
O=C(NNC(=O)c1ccc(-n2cncn2)c([N+](=O)[O-])c1)c1ccc(Cl)cc1	0	0	60	0	0	0	82	0	65
CN(CC(=O)Nc1ccc(F)c(F)c1F)C(=O)c1ccc(-n2cncn2)c([N+](=O)[O-])c1	0	0	7.7	0	0	0	33	0	17
CC(=O)Nc1ccc(NC(=O)CS(=O)(=O)c2cn(CC(=O)N3CCC(C)CC3)c3ccccc23)cc1	0	0	0	0	0	0	-	-	-
CCO[C@@H]1OC(C(=O)NCc2nc3ccccc3[nH]2)=C[C@H](c2ccc(C(F)(F)F)cc2)[C@H]1CCCO	0	0	33	0	0	0	61	0	38
C1=C(CCNc2ncnc3c2[nH]c2ccccc23)CCCC1	0	0	79	0	0	0	97	56	76
NC(=O)[C@@H]1CCCNc2c(F)cc([N+](=O)[O-])cc2C(=O)N[C@@H](CCC(=O)O)C(=O)N[C@@H](CO)C(=O)N1	0	0	0	0	0	0	-	-	-
Cc1nc2ccc(C(=O)N3c4ccccc4CC3C)cc2s1 (centres undefined)	0	0	0	0	0	0	-	-	-
CCOC(=O)[C@]12CCCC=C1N(Cc1ccccc1)C(=O)[C@H](CC(=O)NCCCCc1ccccc1)C2	-	-	0	-	0	-	-	-	-
O=C1CCCN1S(=O)(=O)c1ccc(F)cc1	0	0	0	0	0	0	-	-	-
Cc1ccc(NC(=O)C=NOCC(=O)Nc2cc(C)cc(C)c2)cc1	0	0	24	0	0	0	58	0	41
CC(C)(C)c1ccc(Cn2nnc3c(=O)[nH]c(C4CCCN(C(=O)c5cccs5)C4)nc32)cc1 (centres undefined)	0	0	0	0	0	0	-	-	-
SMILES	MC4R antag cAMP	MC4R ag barr	Tb MetRS inh	hiPSC survival	Granule exo inh	ABCB6 inh 2	Tb MetRS conf	Jurkat tox	Tb MetRS inh FP
Nc1nc2ccccc2n1CCOc1ccc(F)cc1	0	0	49	0	0	0	72	17	45
CC(C)CN(CC(C)C)C(=S)NC1CCCCC1	0	0	0	0	0	0	-	-	-
Cc1cc(C)c(S(C)(=O)=O)c(Oc2cccc(C(F)(F)F)c2)n1	0	0	0	0	0	0	-	-	-
O=C(COC(=O)/C=C/c1ccccc1)Nc1ccc2c(c1)OCCO2	0	0	0	0	0	0	-	-	-
Cc1c(C(=O)NC2=NCCS2)cccc1[N+](=O)[O-]	0	0	0	0	0	0	-	-	-
COC(=O)c1cccc(OCC(O)Cn2ccnc2)c1 (centres undefined)	0	0	0	0	0	0	-	-	-
CCCCOCCCNC(=O)C[C@@H]1C[C@@]2(C(=O)OCC)CCC=C2N(Cc2ccco2)C1=O	-	-	0	0	0	0	-	-	-
COc1ccc(Cc2nnc(NC(=O)Nc3ccccc3)s2)cc1OC	0	0	7.0	0	0	0	21	0	0
Cc1sc(-c2ccccn2)nc1OC(=O)c1ccc(Cl)c(Cl)c1	0	0	14	19	0	0	0	0	0
O=c1[nH]nc(Cc2ccc(Cl)cc2Cl)c2ccccc12	0	0	8.2	0	0	0	39	0	20
Nc1cc(=O)[nH]c(SCC(=O)Nc2cc(Cl)cc(Cl)c2)n1	0	0	29	0	0	0	49	0	28
COc1ccc(/C=C2\SC(=S)N(CCC(=O)NCCc3ccc(O)cc3)C2=O)cc1	0	0	0	0	0	0	-	-	-
COc1ccc(Cc2n[nH]c(=S)n2NC(=O)Nc2ccc(Cl)c(Cl)c2)cc1	0	0	37	0	0	0	50	0	32
CCn1nc(C)cc1C(=O)N1CCCC(CCC(=O)NCc2ccccc2F)C1 (centres undefined)	0	0	0	0	0	0	-	-	-
Nc1ncnc2c1ncn2C1O[C@H](CO)[C@@H](O)[C@@H]1O (some centres undefined)	0	0	0	0	0	0	-	-	-
COc1ccc(NC(=O)CC2C(=O)N(c3ccc(OC)cc3)C(=O)N2CCc2cccs2)cc1 (centres undefined)	0	0	11	0	0	0	20	0	0
CCO[C@H]1OC(C(=O)NCc2nc3ccccc3[nH]2)=C[C@@H](c2ccc(C(F)(F)F)cc2)[C@@H]1CCCO	0	0	11	0	0	0	35	0	0
